Data from ChEMBL document CHEMBL5058577, “EUbOPEN Chemogenomics Library 2 (Multiplex)” (2022).

System: Fibroblast
Test: Multiplex assay against human fibroblast
Assay type: toxicity, cell-based
Procedure, shortened: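 Tubulin, mitochondrial-mass and membrane-permeability phenotypes are per cents of healthy-nucleus cells. Cells were gated by CellPathfinder machine learning into Hoechst high-intensity objects or normal cells, normal cells into healthy, pyknosed or fragmented nuclei, and pyknosed cells into mitotic or apoptotic. Before that, live cells stained at seeding with Hoechst33342, BioTracker Green Microtubule Cytoskeleton Dye, MitoTracker Red and Annexin V Alexa Fluor 680 were imaged on a CQ1 microscope at 37°C and 5% CO2 after compound addition.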

[1] = 12 h, 1 µM, compound concentration 1 uM, replicate 1
[2] = 12 h, 1 µM, compound concentration 1 uM, replicate 2
[3] = 12 h, 10 µM, compound concentration 10 uM, replicate 1
[4] = 12 h, 10 µM, compound concentration 10 uM, replicate 2
[5] = 24 h, 1 µM, compound concentration 1 uM, replicate 1
[6] = 24 h, 1 µM, compound concentration 1 uM, replicate 2
[7] = 24 h, 10 µM, compound concentration 10 uM, replicate 1
[8] = 24 h, 10 µM, compound concentration 10 uM, replicate 2
[9] = 48 h, 1 µM, compound concentration 1 uM, replicate 1
[10] = 48 h, 1 µM, compound concentration 1 uM, replicate 2
[11] = 48 h, 10 µM, compound concentration 10 uM, replicate 1
[12] = 48 h, 10 µM, compound concentration 10 uM, replicate 2

## Oc1c(CN2CCN(c3ccccn3)CC2)cc(Cl)c2cccnc12
[1]
  Population Apoptotic (%): 73%
  Population Fragmented Nuclei (%): 17%
  Population Healthy Nuclei (%): 68%
  Population Hoechst High Intensity Objects (%): 4%
  Population Membrane Permeable-Phenotype (%): 1%
  Population Mitochondria Different-Phenotype (%): 0%
  Population Mitotic Cells (%): 26%
  Population Normal (%): 95%
  Population Pyknosed Nuclei (%): 14%
  Population Tubulin-Different-Phenotype (%): 27%
  Total Cell Count: 168
[2]
  Population Apoptotic (%): 57%
  Population Fragmented Nuclei (%): 27%
  Population Healthy Nuclei (%): 54%
  Population Hoechst High Intensity Objects (%): 5%
  Population Membrane Permeable-Phenotype (%): 8%
  Population Mitochondria Different-Phenotype (%): 6%
  Population Mitotic Cells (%): 42%
  Population Normal (%): 94%
  Population Pyknosed Nuclei (%): 18%
  Population Tubulin-Different-Phenotype (%): 43%
  Total Cell Count: 152
[3]
  Population Apoptotic (%): 41%
  Population Fragmented Nuclei (%): 17%
  Population Healthy Nuclei (%): 54%
  Population Hoechst High Intensity Objects (%): 5%
  Population Membrane Permeable-Phenotype (%): 0%
  Population Mitochondria Different-Phenotype (%): 25%
  Population Mitotic Cells (%): 58%
  Population Normal (%): 94%
  Population Pyknosed Nuclei (%): 27%
  Population Tubulin-Different-Phenotype (%): 67%
  Total Cell Count: 130
[4]
  Population Apoptotic (%): 33%
  Population Fragmented Nuclei (%): 25%
  Population Healthy Nuclei (%): 58%
  Population Hoechst High Intensity Objects (%): 2%
  Population Membrane Permeable-Phenotype (%): 2%
  Population Mitochondria Different-Phenotype (%): 9%
  Population Mitotic Cells (%): 66%
  Population Normal (%): 97%
  Population Pyknosed Nuclei (%): 16%
  Population Tubulin-Different-Phenotype (%): 62%
  Total Cell Count: 131
[5]
  Population Apoptotic (%): 50%
  Population Fragmented Nuclei (%): 19%
  Population Healthy Nuclei (%): 67%
  Population Hoechst High Intensity Objects (%): 3%
  Population Membrane Permeable-Phenotype (%): 0%
  Population Mitochondria Different-Phenotype (%): 3%
  Population Mitotic Cells (%): 50%
  Population Normal (%): 96%
  Population Pyknosed Nuclei (%): 13%
  Population Tubulin-Different-Phenotype (%): 30%
  Total Cell Count: 174
[6]
  Population Apoptotic (%): 45%
  Population Fragmented Nuclei (%): 29%
  Population Healthy Nuclei (%): 56%
  Population Hoechst High Intensity Objects (%): 5%
  Population Membrane Permeable-Phenotype (%): 8%
  Population Mitochondria Different-Phenotype (%): 7%
  Population Mitotic Cells (%): 55%
  Population Normal (%): 94%
  Population Tubulin-Different-Phenotype (%): 47%
  Total Cell Count: 153
[7]
  Population Apoptotic (%): 89%
  Population Fragmented Nuclei (%): 26%
  Population Healthy Nuclei (%): 46%
  Population Hoechst High Intensity Objects (%): 0%
  Population Membrane Permeable-Phenotype (%): 1%
  Population Mitochondria Different-Phenotype (%): 15%
  Population Mitotic Cells (%): 10%
  Population Normal (%): 100%
  Population Pyknosed Nuclei (%): 27%
  Population Tubulin-Different-Phenotype (%): 57%
  Total Cell Count: 139
[8]
  Population Apoptotic (%): 56%
  Population Fragmented Nuclei (%): 35%
  Population Healthy Nuclei (%): 41%
  Population Hoechst High Intensity Objects (%): 2%
  Population Mitochondria Different-Phenotype (%): 11%
  Population Mitotic Cells (%): 43%
  Population Normal (%): 97%
  Population Pyknosed Nuclei (%): 22%
  Population Tubulin-Different-Phenotype (%): 68%
  Total Cell Count: 134
[9]
  Population Apoptotic (%): 54%
  Population Fragmented Nuclei (%): 17%
  Population Healthy Nuclei (%): 67%
  Population Hoechst High Intensity Objects (%): 5%
  Population Membrane Permeable-Phenotype (%): 1%
  Population Mitochondria Different-Phenotype (%): 1%
  Population Mitotic Cells (%): 45%
  Population Normal (%): 94%
  Population Pyknosed Nuclei (%): 14%
  Population Tubulin-Different-Phenotype (%): 35%
  Total Cell Count: 158
[10]
  Population Apoptotic (%): 70%
  Population Fragmented Nuclei (%): 25%
  Population Healthy Nuclei (%): 66%
  Population Hoechst High Intensity Objects (%): 0%
  Population Membrane Permeable-Phenotype (%): 4%
  Population Mitochondria Different-Phenotype (%): 4%
  Population Mitotic Cells (%): 30%
  Population Normal (%): 99%
  Population Pyknosed Nuclei (%): 7%
  Population Tubulin-Different-Phenotype (%): 37%
  Total Cell Count: 137
[11]
  Population Apoptotic (%): 85%
  Population Fragmented Nuclei (%): 31%
  Population Healthy Nuclei (%): 32%
  Population Hoechst High Intensity Objects (%): 2%
  Population Membrane Permeable-Phenotype (%): 0%
  Population Mitochondria Different-Phenotype (%): 9%
  Population Mitotic Cells (%): 14%
  Population Normal (%): 97%
  Population Pyknosed Nuclei (%): 35%
  Population Tubulin-Different-Phenotype (%): 38%
  Total Cell Count: 137
[12]
  Population Apoptotic (%): 78%
  Population Fragmented Nuclei (%): 34%
  Population Healthy Nuclei (%): 41%
  Population Membrane Permeable-Phenotype (%): 1%
  Population Mitochondria Different-Phenotype (%): 7%
  Population Mitotic Cells (%): 21%
  Population Pyknosed Nuclei (%): 24%
  Population Tubulin-Different-Phenotype (%): 65%

## CCOc1c2c(c(OCC)c3ncccc13)CN(c1ccc(CS(=O)(=O)NC(=O)Cc3ccccc3OC)cc1C)C2=O
[1]
  Population Apoptotic (%): 44%
  Population Fragmented Nuclei (%): 15%
  Population Healthy Nuclei (%): 68%
  Population Hoechst High Intensity Objects (%): 0%
  Population Membrane Permeable-Phenotype (%): 1%
  Population Mitochondria Different-Phenotype (%): 3%
  Population Mitotic Cells (%): 55%
  Population Normal (%): 99%
  Population Pyknosed Nuclei (%): 15%
  Population Tubulin-Different-Phenotype (%): 23%
  Total Cell Count: 120
[2]
  Population Apoptotic (%): 38%
  Population Fragmented Nuclei (%): 37%
  Population Healthy Nuclei (%): 42%
  Population Hoechst High Intensity Objects (%): 4%
  Population Membrane Permeable-Phenotype (%): 8%
  Population Mitochondria Different-Phenotype (%): 2%
  Population Mitotic Cells (%): 61%
  Population Normal (%): 95%
  Population Pyknosed Nuclei (%): 19%
  Population Tubulin-Different-Phenotype (%): 62%
  Total Cell Count: 111
[3]
  Population Apoptotic (%): 35%
  Population Fragmented Nuclei (%): 15%
  Population Healthy Nuclei (%): 63%
  Population Hoechst High Intensity Objects (%): 1%
  Population Membrane Permeable-Phenotype (%): 1%
  Population Mitochondria Different-Phenotype (%): 6%
  Population Mitotic Cells (%): 64%
  Population Normal (%): 98%
  Population Pyknosed Nuclei (%): 21%
  Population Tubulin-Different-Phenotype (%): 27%
  Total Cell Count: 161
[4]
  Population Apoptotic (%): 21%
  Population Fragmented Nuclei (%): 19%
  Population Healthy Nuclei (%): 50%
  Population Hoechst High Intensity Objects (%): 3%
  Population Membrane Permeable-Phenotype (%): 7%
  Population Mitochondria Different-Phenotype (%): 8%
  Population Mitotic Cells (%): 78%
  Population Normal (%): 96%
  Population Pyknosed Nuclei (%): 29%
  Population Tubulin-Different-Phenotype (%): 54%
  Total Cell Count: 146
[5]
  Population Apoptotic (%): 56%
  Population Fragmented Nuclei (%): 13%
  Population Healthy Nuclei (%): 67%
  Population Hoechst High Intensity Objects (%): 3%
  Population Membrane Permeable-Phenotype (%): 2%
  Population Mitochondria Different-Phenotype (%): 3%
  Population Mitotic Cells (%): 43%
  Population Normal (%): 96%
  Population Pyknosed Nuclei (%): 18%
  Population Tubulin-Different-Phenotype (%): 23%
  Total Cell Count: 127
[6]
  Population Apoptotic (%): 46%
  Population Fragmented Nuclei (%): 37%
  Population Healthy Nuclei (%): 32%
  Population Hoechst High Intensity Objects (%): 2%
  Population Membrane Permeable-Phenotype (%): 18%
  Population Mitotic Cells (%): 53%
  Population Normal (%): 97%
  Population Pyknosed Nuclei (%): 29%
  Population Tubulin-Different-Phenotype (%): 69%
  Total Cell Count: 104
[7]
  Population Apoptotic (%): 42%
  Population Fragmented Nuclei (%): 17%
  Population Healthy Nuclei (%): 66%
  Population Hoechst High Intensity Objects (%): 3%
  Population Membrane Permeable-Phenotype (%): 1%
  Population Mitochondria Different-Phenotype (%): 2%
  Population Mitotic Cells (%): 57%
  Population Normal (%): 96%
  Population Pyknosed Nuclei (%): 15%
  Population Tubulin-Different-Phenotype (%): 19%
  Total Cell Count: 171
[8]
  Population Fragmented Nuclei (%): 25%
  Population Healthy Nuclei (%): 49%
  Population Hoechst High Intensity Objects (%): 4%
  Population Membrane Permeable-Phenotype (%): 5%
  Population Normal (%): 95%
  Population Pyknosed Nuclei (%): 25%
  Population Tubulin-Different-Phenotype (%): 50%
  Total Cell Count: 142
[9]
  Population Apoptotic (%): 57%
  Population Fragmented Nuclei (%): 18%
  Population Healthy Nuclei (%): 66%
  Population Hoechst High Intensity Objects (%): 3%
  Population Membrane Permeable-Phenotype (%): 1%
  Population Mitochondria Different-Phenotype (%): 3%
  Population Mitotic Cells (%): 42%
  Population Normal (%): 96%
  Population Pyknosed Nuclei (%): 15%
  Population Tubulin-Different-Phenotype (%): 26%
  Total Cell Count: 128
[10]
  Population Apoptotic (%): 66%
  Population Fragmented Nuclei (%): 47%
  Population Healthy Nuclei (%): 40%
  Population Hoechst High Intensity Objects (%): 5%
  Population Membrane Permeable-Phenotype (%): 5%
  Population Mitochondria Different-Phenotype (%): 7%
  Population Mitotic Cells (%): 33%
  Population Normal (%): 94%
  Population Pyknosed Nuclei (%): 12%
  Population Tubulin-Different-Phenotype (%): 72%
  Total Cell Count: 105
[11]
  Population Apoptotic (%): 71%
  Population Fragmented Nuclei (%): 16%
  Population Healthy Nuclei (%): 63%
  Population Hoechst High Intensity Objects (%): 7%
  Population Membrane Permeable-Phenotype (%): 1%
  Population Mitochondria Different-Phenotype (%): 2%
  Population Mitotic Cells (%): 28%
  Population Normal (%): 92%
  Population Pyknosed Nuclei (%): 20%
  Population Tubulin-Different-Phenotype (%): 20%
  Total Cell Count: 171
[12]
  Population Apoptotic (%): 29%
  Population Fragmented Nuclei (%): 34%
  Population Healthy Nuclei (%): 45%
  Population Hoechst High Intensity Objects (%): 9%
  Population Membrane Permeable-Phenotype (%): 7%
  Population Mitochondria Different-Phenotype (%): 5%
  Population Mitotic Cells (%): 70%
  Population Normal (%): 90%
  Population Tubulin-Different-Phenotype (%): 51%
  Total Cell Count: 131
